Test results as given in ChEMBL document CHEMBL4732136, “Synthesis, Tumor Specificity, and Photosensitizing Efficacy of Erlotinib-Conjugated Chlorins and Bacteriochlorins: Identification of a Highly Effective Candidate for Photodynamic Therapy of Cancer” (J Med Chem, 2021).

What was measured:
[1] = Drug uptake in tumor of SCID mouse xenografted with FaDu cells assessed as fold increase at 0.47 micromol/kg, iv pretreated with compound followed by light irradiation at a dose of 135 J/cm2 and 75 mW/cm2 and measured at 24 hrs by IVIS analysis; format: ADME, organism-based, Neoplasm; details: in vivo, dose 0.47 µmol/kg
In short: (§1)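 Female SCID mice bearing FaDu tumors 4–5 mm in diameter, 3 per group. PS in 1% Tween80/5% dextrose given iv at 0.47, 0.25 or 0.125 μmol/kg. IVIS whole-body fluorescence imaged at several time points; average radiant efficiency measured in tumor, liver and skin.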

[2] = Drug uptake in tumor of SCID mouse xenografted with FaDu cells at 0.47 micromol/kg, iv pretreated with compound followed by light irradiation at a dose of 135 J/cm2 and 75 mW/cm2 and measured at 24 hrs by IVIS analysis; format: ADME, organism-based, Neoplasm; details: in vivo, dose 0.47 µmol/kg; in short: as §1
[3] = Drug uptake in human CFSE-stained HN-121 cells assessed as increase in drug retention at 1.6 uM in medium with 10% FBS followed by 48 hrs chase period by inverted fluorescence microscopic analysis; format: ADME, cell-based; details: hn-121, 48 h
[4] = Drug uptake in liver of SCID mouse xenografted with human UMUC3 cells at 0.47 micromol/kg, iv pretreated with compound followed by light irradiation at a dose of 135 J/cm2 and 75 mW/cm2 measured at 24 hrs by IVIS analysis; format: ADME, organism-based; details: in vivo, dose 0.47 µmol/kg
In short: (§2)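 Female SCID mice with UMUC3 flank/shoulder tumors, 3 per group. PS in 1% Tween80/5% dextrose given iv at 0.47, 0.25 or 0.125 μmol/kg. Whole-body fluorescence imaging by IVIS at several times after injection; average radiant efficiency measured in tumor, liver and skin.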

FaDu [5] = assay: Photodynamic antitumor activity against human FaDu cels xenografted in SCID mouse assessed as cure rate at 0.47 micromol/kg, iv pretreated with compound followed by light irradiation at a dose of 135 J/cm2 and 75 mW/cm2 and measured at 24 hrs post dose relative to control; format: functional; details: dose 0.47 µmol/kg
In short: (§3)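 FaDu-bearing female SCID mice (5 per group per experiment) given iv PS at 0.47, 0.25 or 0.125 μmol/kg in Tween80/dextrose. Tumors irradiated 24 h post-injection at 665 nm, 135 J/cm², 75 mW/cm². Tumor growth measured daily for 60 days, with euthanasia above 400 mm³. Cure taken as tumor-free at day 60; survival analysed by log-rank test.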

[6] = Drug uptake in human FaDu clone 49 cells assessed as increase in drug retention at 1.6 uM in RPMI medium with 10% FBS followed by 48 hrs chase period by inverted fluorescence microscopic analysis
UMUC3 [7] = assay: Photosensitizing activity in human UMUC3 cells assessed as reduction in cell viability pretreated with compound for 24 hrs followed by light irradiation at 1 J/cm2 and measured after 48 hrs by MTT assay; format: functional, cell-based; details: UMUC3, light or radiation study
In short: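 Cells plated 0.01x10⁶ to 0.05x10⁶ cells/ml and allowed to adhere 24 h before photosensitizer was added, top dose 1600 nM with 2-fold serial dilutions. Plates received no light (0 J/cm²) or 1 J/cm² at 565 mW, 15 cm spot. After 48 h, MTT added for 3 h, formazan solubilized in DMSO and read at 570 nm; IC₅₀ fitted from dose-response.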

[8] = Drug uptake in skin of SCID mouse xenografted with FaDu cells at 0.47 micromol/kg, iv pretreated with compound followed by light irradiation at a dose of 135 J/cm2 and 75 mW/cm2 and measured at 24 hrs by IVIS analysis; format: ADME, organism-based, Skin of body; details: in vivo, dose 0.47 µmol/kg; in short: as §1
FaDu [9] = assay: Photodynamic antitumor activity against human FaDu cells xenografted in SCID mouse assessed as cure rate at 0.47 micromol/kg, iv pretreated with compound followed by light irradiation at a dose of 135 J/cm2 and 75 mW/cm2 measured at 24 hrs relative to control; format: functional; details: dose 0.47 µmol/kg; in short: as §3
[10] = Drug uptake in tumor of SCID mouse xenografted with human UMUC3 cells at 0.47 micromol/kg, iv pretreated with compound followed by light irradiation at a dose of 135 J/cm2 and 75 mW/cm2 measured after 24 hrs by IVIS analysis; format: ADME, organism-based, Neoplasm; details: in vivo, dose 0.47 µmol/kg; in short: as §2
[11] = Drug uptake in liver of SCID mouse xenografted with FaDu cells at 0.47 micromol/kg, iv pretreated with compound followed by light irradiation at a dose of 135 J/cm2 and 75 mW/cm2 and measured at 24 hrs by IVIS analysis; format: ADME, organism-based; details: in vivo, dose 0.47 µmol/kg; in short: as §1
[12] = Drug uptake in skin of SCID mouse xenografted with human UMUC3 cells at 0.47 micromol/kg, iv pretreated with compound followed by light irradiation at a dose of 135 J/cm2 and 75 mW/cm2 measured at 24 hrs by IVIS analysis; format: ADME, organism-based, Skin of body; details: in vivo, dose 0.47 µmol/kg; in short: as §2
FaDu [13] = assay: Photosensitizing activity in human FaDu cells assessed as reduction in cell viability pretreated with compound for 24 hrs followed by light irradiation at 1 J/cm2 and measured after 48 hrs by MTT assay; format: functional, cell-based; details: light or radiation study
In short: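 Cells seeded at 0.01–0.05 x 10⁶ cells/ml; PS added 24 h after plating, top dose 1600 nM with 2-fold serial dilutions. Plates given 0 or 1 J/cm² light. MTT added 48 h later, formazan dissolved in DMSO, absorbance at 570 nm; IC50 from curve fitting.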

[14] = Drug uptake in human HNT1 cells at 3.2 uM incubated for 30 mins in serum free medium followed by […] in compound-free medium by inverted fluorescence microscopic analysis; format: ADME, cell-based; details: hnt1, 0.5 h
In short: (§4)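 Confluent HNT1 cultures (passage 116) given 3.2 μM PS for 30 min in serum-free medium, then 5 h in serum-containing medium with PS, then 15 h chase in serum medium without PS. Fluorescence recorded at 100X with varied camera exposures and quantified digitally; pixel signal normalized to time and cell number.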

UMUC3 [15] = assay: Photodynamic antitumor activity against human UMUC3 cells xenografted in SCID mouse assessed as tumor retention at 0.47 micromol/kg, iv pretreated with compound followed by light irradiation at a dose of 135 J/cm2 and 75 mW/cm2 measured at day 30 post dose relative to control; format: functional; details: dose 0.47 µmol/kg; time 30 day
In short: (§5)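 UMUC3-bearing female SCID mice given iv PS in 1% Tween80/5% dextrose. Mice restrained and tumors irradiated at 665 nm, 135 J/cm² over 30 min at 75 mW/cm², at the time of maximal tumor uptake. Tumor regrowth measured daily for 60 days; mice euthanized above 400 mm³. Cure plotted as survival curves and compared by log-rank (Mantel-Cox) test.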

[16] = Drug uptake in human HNT1 cells at 3.2 uM incubated for 30 mins in DMEM media with 10% FBS followed by […] in compound-free medium by inverted fluorescence microscopic analysis; format: ADME, cell-based; details: hnt1, 0.5 h, in the assay text read “in serum-free medium” for “in DMEM media with 10% FBS”; in short: as §4
[17] = Drug uptake in tumor of SCID mouse xenografted with FaDu cells assessed as drug accumulation by measuring fold increase to that of liver at 0.47 micromol/kg, iv pretreated with compound followed by light irradiation at a dose of 135 J/cm2 and 75 mW/cm2 and measured after 24 hrs by IVIS analysis; format: ADME, organism-based, Neoplasm; details: in vivo, dose 0.47 µmol/kg; in short: as §1
UMUC3 [18] = assay: Photodynamic antitumor activity against human UMUC3 cels xenografted in SCID mouse assessed as cure rate at 0.47 micromol/kg, iv pretreated with compound followed by light irradiation at a dose of 135 J/cm2 and 75 mW/cm2 and measured after 60 days post dose relative to control; format: functional; details: dose 0.47 µmol/kg; time 60 day; in short: as §5
FaDu [19] = assay: Photodynamic antitumor activity against human FaDu cels xenografted in SCID mouse assessed as cure rate at 0.47 micromol/kg, iv pretreated with compound followed by light irradiation at a dose of 135 J/cm2 and 75 mW/cm2 and measured after 60 days post dose relative to control; format: functional; details: dose 0.47 µmol/kg; time 60 day; in short: as §3
[20] = Drug uptake in human HN-143 cells assessed as increase in drug retention retention at 3 uM in medium with 10% FBS incubated for 5 hrs followed by 40 hrs chase period by inverted fluorescence microscopic analysis; format: ADME, cell-based; details: hn-143, 5 h
In short: (§6)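 Five-day co-cultures of HN-143 tumor epithelial cells and HN-166 tumor fibroblasts, both primary head & neck tumor cultures grown on collagen-1 under selective media. PS in 10% FBS medium for 5 h, then 40 h chase without PS. Phase-contrast and fluorescence images taken at 100X with 500 ms exposure; signal normalized to recording time and cell number.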

[21] = Drug uptake in tumor of SCID mouse xenografted with human UMUC3 cells assessed as drug accumulation by measuring fold decrease to that of liver at 0.47 micromol/kg, iv followed by light irradiation at 665 nm at a dose of 135 J/cm2 and 75 mW/cm2 and measured after 24 hrs by IVIS analysis; format: ADME, organism-based, Neoplasm; details: in vivo; in short: as §2
[22] = Drug uptake in tumor of SCID mouse xenografted with FaDu cells at 0.47 micromol/kg, iv pretreated with compound followed by light irradiation at a dose of 135 J/cm2 and 75 mW/cm2 and measured at 6 hrs by IVIS analysis; format: ADME, organism-based, Neoplasm; details: in vivo, dose 0.47 µmol/kg; in short: as §1
[23] = Drug uptake in human HN-166 cells assessed as increase in drug retention retention at 3 uM in medium with 10% FBS incubated for 5 hrs followed by 40 hrs chase period by inverted fluorescence microscopic analysis; format: ADME, cell-based; details: hn-166, 5 h; in short: as §6

Row | Compound | Drug uptake [2] | Drug uptake [3] | Activity (FaDu [5]) | Drug uptake [6] | IC50 (UMUC3 [7]) | Drug uptake [8] | Drug uptake [10] | Drug uptake [11] | IC50 (FaDu [13]) | other results
1 | CCC1=C(C)c2cc3[nH]c(cc4nc(c5c6[nH]c(cc1n2)c(C)c6C(=O)C5)[C@@H](CCC(=O)OC)[C@@H]4C)c(C)c3C(C)OCc1ccc(C#Cc2cccc(Nc3ncnc4cc(OCCOC)c(OCCOC)cc34)c2)cc1 (stereo not given in full) | Active | Active | 66% | Active | 20.9 nM | Active | Active | Active | 59.6 nM | fold change (FC) [1]: 2; Drug uptake [4]: Active; Activity (FaDu [9]): 66%; Drug uptake [12]: Active
2 | CCCCCCOC(C)c1c(C)c2cc3nc(c4c5[nH]c(cc6nc(cc1[nH]2)C(C)=C6CC)c(C)c5C(=O)C4)[C@@H](CCC(=O)O)[C@@H]3C (stereo not given in full) [HPPH] | Active | – | 30% | – | 68.4 nM | Active | Active | Active | 43.8 nM | Drug uptake [14]: Active; Activity (UMUC3 [15]): 30%; Drug uptake [16]: Active
3 | CCCCCCOC(C)c1c(C)c2cc3nc(c4c5[nH]c(cc6nc(cc1[nH]2)C(C)=C6CC)c(C)c5C(=O)C4)[C@@H](CCC(=O)NCCCCn1cc(-c2cccc(Nc4ncnc5cc(OCCOC)c(OCCOC)cc45)c2)nn1)[C@@H]3C (stereo not given in full) | – | Active | – | Active | 20.2 nM | – | Active | – | 17.6 nM | fold change (FC) [17]: 2; Activity (UMUC3 [18]): 20%; Activity (FaDu [19]): 40%; Drug uptake [20]: Active; fold change (FC) [21]: 2; Drug uptake [22]: Active; Drug uptake [23]: Active
